Reference: ChEMBL document CHEMBL1144264, “Structure-activity relationship studies on ortho-substituted cinnamic acids, a new class of selective EP(3) antagonists” (Bioorg Med Chem Lett, 2005)

Key:
[1] = biological target: T1, Prostaglandin E2 receptor EP1 subtype (Homo sapiens, UniProt P34995); assay: Binding affinity for human prostanoid EP1 receptor
T1 sequence (P34995 whole entry): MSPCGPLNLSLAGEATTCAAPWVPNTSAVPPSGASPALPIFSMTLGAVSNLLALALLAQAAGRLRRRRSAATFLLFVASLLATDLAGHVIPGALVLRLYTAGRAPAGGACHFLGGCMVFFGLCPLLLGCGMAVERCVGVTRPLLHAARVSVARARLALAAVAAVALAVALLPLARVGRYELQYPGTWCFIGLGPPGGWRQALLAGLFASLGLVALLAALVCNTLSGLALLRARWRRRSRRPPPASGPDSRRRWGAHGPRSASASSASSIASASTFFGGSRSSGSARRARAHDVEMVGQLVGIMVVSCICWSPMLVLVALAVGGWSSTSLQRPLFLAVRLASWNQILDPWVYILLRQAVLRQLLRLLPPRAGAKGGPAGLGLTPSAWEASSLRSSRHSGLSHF

[2] = biological target: Prostaglandin E2 receptor EP4 subtype (Homo sapiens, UniProt P35408); assay: Binding affinity for human prostanoid EP4 receptor
HEK293 [3] = assay: Inhibition of c-AMP production in HEK (EBNA) cells was determined by c-AMP assay; type: functional, HEK293-EBNA; conditions: Homo sapiens
In short: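 Functional cAMP read-out in HEK (EBNA) cells expressing the receptor: antagonism scored as reversal of EP3-mediated inhibition of cAMP production; EP2 activity scored as stimulation of cAMP production.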

[4] = biological target: Prostaglandin E2 receptor EP2 subtype (Homo sapiens, UniProt P43116); assay: Binding affinity for human prostanoid EP2 receptor
[5] = biological target: T2, Prostaglandin E2 receptor EP3 subtype (Homo sapiens, UniProt P43115); assay: Binding affinity for human prostanoid EP3 receptor
T2 sequence (P43115 whole entry): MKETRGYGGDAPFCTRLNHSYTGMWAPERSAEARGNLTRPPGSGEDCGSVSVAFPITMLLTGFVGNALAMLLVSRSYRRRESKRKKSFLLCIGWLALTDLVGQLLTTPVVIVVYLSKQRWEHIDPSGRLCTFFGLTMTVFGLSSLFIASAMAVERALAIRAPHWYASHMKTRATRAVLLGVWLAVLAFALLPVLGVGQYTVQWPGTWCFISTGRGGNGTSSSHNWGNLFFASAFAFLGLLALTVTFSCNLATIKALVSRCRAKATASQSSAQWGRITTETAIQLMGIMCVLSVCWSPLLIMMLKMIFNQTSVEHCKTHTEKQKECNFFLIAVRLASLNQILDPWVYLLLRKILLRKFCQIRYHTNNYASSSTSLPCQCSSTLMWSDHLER

[6] = Maximum concentration in rats after 10 mg/kg peroral and 5 mg/kg intravenous administration as sodium salts; type: ADME, organism-based; conditions: rat, in vivo, po
In short: (§1)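 Male Sprague–Dawley rats, 300–400 g. Oral bioavailability, clearance (mL/min/kg), Cmax (µM, with time of peak) and half-life derived from plasma profiles.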

[7] = Half life in rats after 10 mg/kg peroral and 5 mg/kg intravenous administration as sodium salts; type: ADME, organism-based; conditions: rat, in vivo; in short: as §1
[8] = Clearance in rats after 10 mg/kg peroral and 5 mg/kg intravenous administration as sodium salts; type: ADME, organism-based; conditions: rat, in vivo; in short: as §1
HEK293 [9] = assay: Stimulation of c-AMP production in HEK (EBNA) cells was determined by c-AMP assay; conditions: Homo sapiens
[10] = Bioavailability in rat (dose 10 mg/kg p.o. and 5 mg/kg i.v.) (dosed as sodium salt); type: ADME, organism-based; conditions: in vivo, po; in short: as §1

Chain of Prostaglandin E2 receptor EP2 subtype (P43116 whole entry): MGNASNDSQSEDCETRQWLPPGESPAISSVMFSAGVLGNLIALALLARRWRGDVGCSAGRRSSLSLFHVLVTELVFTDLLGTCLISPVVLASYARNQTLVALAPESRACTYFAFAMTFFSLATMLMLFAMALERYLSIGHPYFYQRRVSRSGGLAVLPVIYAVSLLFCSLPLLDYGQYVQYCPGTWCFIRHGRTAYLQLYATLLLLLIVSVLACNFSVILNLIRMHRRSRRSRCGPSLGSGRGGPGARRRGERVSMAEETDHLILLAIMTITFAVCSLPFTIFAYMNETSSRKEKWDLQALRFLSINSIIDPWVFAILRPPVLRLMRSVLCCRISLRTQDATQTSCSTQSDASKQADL
Chain of Prostaglandin E2 receptor EP4 subtype (P35408 whole entry): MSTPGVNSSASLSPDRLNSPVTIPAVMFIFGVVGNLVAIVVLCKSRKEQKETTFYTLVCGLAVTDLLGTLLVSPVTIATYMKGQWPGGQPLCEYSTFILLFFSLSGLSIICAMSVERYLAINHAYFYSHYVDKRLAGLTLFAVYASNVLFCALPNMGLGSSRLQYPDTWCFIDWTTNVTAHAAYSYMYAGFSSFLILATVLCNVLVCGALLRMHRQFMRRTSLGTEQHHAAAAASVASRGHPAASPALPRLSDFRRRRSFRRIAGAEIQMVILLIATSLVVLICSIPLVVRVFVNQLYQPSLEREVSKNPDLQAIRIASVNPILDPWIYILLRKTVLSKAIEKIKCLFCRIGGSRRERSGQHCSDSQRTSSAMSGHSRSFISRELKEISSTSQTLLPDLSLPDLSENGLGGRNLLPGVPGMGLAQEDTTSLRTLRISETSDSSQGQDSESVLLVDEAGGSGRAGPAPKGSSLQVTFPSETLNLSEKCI

Ki [1] [µM] | Ki [2] [nM] | Ki [4] [nM] | Ki [5] [nM] | Cmax [6] [µM] | half-life [7] [min] | clearance [8] [mL/min/kg] | bioavailability [10] [%] | SMILES | Kb (HEK293 [3]) [nM] | Kb (HEK293 [9]) [nM]
24 | 1000 | 680 | 25 | – | – | – | – | O=C(O)/C=C/c1ccccc1/C=C/Cc1ccccc1OCc1ccccc1.O=C(O)/C=C/c1ccccc1C/C=C\c1ccccc1OCc1ccccc1 | 50 | –
14 | 450 | 18 | 50 | – | – | – | – | O=C(O)/C=C/c1ccccc1/C=C/Cc1cccc(OCc2ccccc2)c1.O=C(O)/C=C/c1ccccc1C/C=C\c1cccc(OCc2ccccc2)c1 | 62 | –
21 | 3100 | 630 | 2000 | – | – | – | – | Cc1cccc(/C=C/Cc2cccc(/C=C/C(=O)O)c2)c1OCc1ccccc1.Cc1cccc(C/C=C/c2cccc(/C=C/C(=O)O)c2)c1OCc1ccccc1 | – | –
16 | 5700 | 7100 | 2700 | – | – | – | – | Cc1cccc(/C=C\Cc2ccccc2C(=O)O)c1OCc1ccccc1.Cc1cccc(C/C=C/c2ccccc2C(=O)O)c1OCc1ccccc1 | – | –
21 | 4300 | 2900 | 3400 | – | – | – | – | Cc1cccc(/C=C/Cc2ccccc2CC(=O)O)c1OCc1ccccc1.Cc1cccc(C/C=C/c2ccccc2CC(=O)O)c1OCc1ccccc1 | – | –
2.8 | 830 | 8700 | 260 | – | – | – | – | CC(=O)c1ccc(OCc2ccccc2)c(/C=C/Cc2ccccc2/C=C/C(=O)O)c1.CC(=O)c1ccc(OCc2ccccc2)c(C/C=C/c2ccccc2/C=C/C(=O)O)c1 | – | –
7.1 | 740 | 2500 | 13 | – | – | – | – | O=C(O)/C=C/c1ccccc1/C=C/Cc1cccc(CO)c1OCc1c(Cl)cccc1Cl.O=C(O)/C=C/c1ccccc1C/C=C/c1cccc(CO)c1OCc1c(Cl)cccc1Cl | – | –
> 100 | 4400 | 1400 | 100 | – | – | – | – | O=C(O)/C=C/c1ccccc1/C=C/Cc1ccccc1.O=C(O)/C=C/c1ccccc1C/C=C/c1ccccc1 | – | –
> 100 | 6200 | 2500 | 68 | – | – | – | – | COc1ccc(/C=C/Cc2ccccc2/C=C/C(=O)O)cc1.COc1ccc(C/C=C/c2ccccc2/C=C/C(=O)O)cc1 | – | –
> 20 | 610 | 750 | 8 | – | – | – | – | COc1cc(/C=C\Cc2ccccc2/C=C/C(=O)O)ccc1OCc1ccccc1.COc1cc(C/C=C/c2ccccc2/C=C/C(=O)O)ccc1OCc1ccccc1 | 6 | –
– | – | – | – | – | – | – | – | Cc1cccc(/C=C/Cc2ccccc2/C=C/C(=O)O)c1OCc1ccccc1 | 17 | –
17 | 2400 | 4100 | 7 | – | – | – | – | Cc1cccc(/C=C/Cc2ccccc2/C=C/C(=O)O)c1OCc1ccc(F)cc1 | 4 | –
23 | 440 | 940 | 65 | – | – | – | – | Cc1cccc(CCCc2ccccc2CCC(=O)O)c1OCc1ccccc1 | – | –
68 | 1600 | 7300 | 10 | – | – | – | – | Cc1cccc(/C=C/Cc2ccccc2/C=C/C(=O)O)c1O | 28 | –
3 | 930 | 2100 | 10 | – | – | – | – | Cc1cccc(/C=C/C(O)c2ccccc2/C=C/C(=O)O)c1OCc1c(Cl)cccc1Cl (configuration not stated) | 30 | –
45 | 2800 | 8 | 1400 | 1.7 | 120 | 16 | 17 | O=C(O)/C=C/c1ccccc1/C=C/c1ccccc1OCc1ccccc1 | – | 3
> 9 | 4300 | 1100 | 19 | – | – | – | – | COc1cccc(CCCc2ccccc2/C=C/C(=O)O)c1OCc1ccccc1 | 29 | –
6.7 | 620 | 5400 | 3 | 25 | 120 | 5.8 | 74 | Cc1cccc(/C=C/Cc2ccccc2/C=C/C(=O)O)c1OCc1c(Cl)cccc1Cl | 6 | –
13 | 1000 | 3900 | 9 | – | – | – | – | Cc1cccc(C(O)/C=C/c2ccccc2/C=C/C(=O)O)c1OCc1c(Cl)cccc1Cl (configuration not stated) | 30 | –
> 10 | 2900 | 380 | 13 | – | – | – | – | Cc1cccc(CCCc2ccccc2/C=C/C(=O)O)c1OCc1ccccc1 | 38 | –
– | 1200 | 550 | 13 | – | – | – | – | Cc1cccc(/C=C/Cc2ccccc2/C=C/C(=O)O)c1OCc1ccccc1.Cc1cccc(C/C=C/c2ccccc2/C=C/C(=O)O)c1OCc1ccccc1 (stereo in doubt; 2a) | – | –
19 | 2000 | 860 | 9 | 22 | 120 | 10 | 97 | Cc1cccc(/C=C/Cc2ccccc2/C=C/C(=O)O)c1OCc1ccccc1.Cc1cccc(C/C=C/c2ccccc2/C=C/C(=O)O)c1OCc1ccccc1 (stereo in doubt; 2a/3a) | 32 | –

SMILES | Ki [1] [µM] | Ki [2] [nM] | Ki [4] [nM] | Ki [5] [nM] | Cmax [6] [µM] | half-life [7] [min] | clearance [8] [mL/min/kg] | bioavailability [10] [%] | Kb (HEK293 [3]) [nM] | Kb (HEK293 [9]) [nM]
Cc1cccc(/C=C/Cc2ccc(/C=C/C(=O)O)cc2)c1OCc1ccccc1.Cc1cccc(C/C=C\c2ccc(/C=C/C(=O)O)cc2)c1OCc1ccccc1 | > 30 | 5500 | 1700 | 2900 | – | – | – | – | – | –
